Assays:
[1] = system: Human immunodeficiency virus 1; assay: Ratio of EC95 for HIV1 isolate R8 harboring reverse transcriptase K103N and Y181C mutant in presence of 50% human serum to EC95 for HIV1 isolate R8 harboring wild type reverse transcriptase in presence of 50% human serum; assay type: functional
How it was run: (§1)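 Ratios of EC95 values from the MT-4 multiple-cycle assay: R8 variants infected 24 h at low MOI, then reseeded in RPMI 1640 with 10% FBS or 50% type AB human serum with threefold dilutions (833–0.32 nM) for 72 h; p24 by AlphaScreen; EC95 = lowest concentration cutting p24 ≥95% versus untreated controls.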

[2] = system: Human immunodeficiency virus 1; assay: Ratio of EC95 for HIV1 isolate R8 harboring reverse transcriptase K103N mutant in presence of 50% human serum to EC95 for HIV1 isolate R8 harboring wild type reverse transcriptase in presence of 50% human serum; assay type: functional; how it was run: as §1
[3] = system: Human immunodeficiency virus 1; assay: Ratio of EC95 for HIV1 isolate R8 harboring reverse transcriptase Y181C mutant in presence of 50% human serum to EC95 for HIV1 isolate R8 harboring wild type reverse transcriptase in presence of 50% human serum; assay type: functional; how it was run: as §1
[4] = system: Human immunodeficiency virus 1; assay: Antiviral activity against HIV1 isolate R8 harboring reverse transcriptase K103N and Y181C mutant infected in human MT4 cells assessed as inhibition of viral replication after 72 hrs in presence of 50% human serum; assay type: functional; conditions: Human immunodeficiency virus 1, isolate R8, MT4, 72 h
How it was run: (§2)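 Multiple-cycle assay: MT-4 cells (2.5 × 10^5) infected with R8-based virus at low MOI, no inhibitor, 24 h at 37°C, 5% CO2; washed, reseeded at 5 × 10^4 cells in RPMI 1640 with 10% FBS or 50% type AB human serum; threefold serial dilutions from 833 nM to 0.32 nM; 72 h; p24 in medium by AlphaScreen; EC95 = lowest concentration giving ≥95% p24 reduction versus untreated.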

[5] = system: Human immunodeficiency virus 1; assay: Antiviral activity against HIV1 isolate R8 harboring reverse transcriptase Y181C mutant infected in human MT4 cells assessed as inhibition of viral replication after 72 hrs in presence of 50% human serum; assay type: functional; conditions: Human immunodeficiency virus 1, isolate R8, MT4, 72 h; how it was run: as §2
[6] = system: Human immunodeficiency virus 1; assay: Antiviral activity against HIV1 isolate R8 harboring reverse transcriptase K103N mutant infected in human MT4 cells assessed as inhibition of viral replication after 72 hrs in presence of 50% human serum; assay type: functional; conditions: Human immunodeficiency virus 1, isolate R8, MT4, 72 h; how it was run: as §2
[7] = system: Human immunodeficiency virus 1; assay: Antiviral activity against HIV1 isolate R8 harboring wild type reverse transcriptase infected in human MT4 cells assessed as inhibition of viral replication after 72 hrs in presence of 50% human serum; assay type: functional; conditions: Human immunodeficiency virus 1, isolate R8, MT4, 72 h; how it was run: as §2
[8] = system: Human immunodeficiency virus 1; assay: Antiviral activity against HIV1 isolate R8 harboring reverse transcriptase K103N and Y181C mutant infected in human MT4 cells assessed as inhibition of viral replication after 72 hrs in presence of 10% FBS; assay type: functional; conditions: Human immunodeficiency virus 1, isolate R8, MT4, 72 h; how it was run: as §2
[9] = system: Human immunodeficiency virus 1; assay: Antiviral activity against HIV1 isolate R8 harboring reverse transcriptase Y181C mutant infected in human MT4 cells assessed as inhibition of viral replication after 72 hrs in presence of 10% FBS; assay type: functional; conditions: Human immunodeficiency virus 1, isolate R8, MT4, 72 h; how it was run: as §2
[10] = system: Human immunodeficiency virus 1; assay: Antiviral activity against HIV1 isolate R8 harboring reverse transcriptase K103N mutant infected in human MT4 cells assessed as inhibition of viral replication after 72 hrs in presence of 10% FBS; assay type: functional; conditions: Human immunodeficiency virus 1, isolate R8, MT4, 72 h; how it was run: as §2
[11] = system: Human immunodeficiency virus 1; assay: Antiviral activity against HIV1 isolate R8 harboring wild type reverse transcriptase infected in human MT4 cells assessed as inhibition of viral replication after 72 hrs in presence of 10% FBS; assay type: functional; conditions: Human immunodeficiency virus 1, isolate R8, MT4, 72 h; how it was run: as §2
[12] = system: Human immunodeficiency virus 1; assay: Antiviral activity against HIV1 isolate R8 harboring reverse transcriptase L100I and K103N mutant relative to drug-sensitive HIV1 CNDO; assay type: functional
[13] = system: Human immunodeficiency virus 1; assay: Antiviral activity against HIV1 isolate R8 harboring reverse transcriptase Y181C and K103N mutant relative to drug-sensitive HIV1 CNDO; assay type: functional
[14] = system: Human immunodeficiency virus 1; assay: Antiviral activity against HIV1 isolate R8 harboring reverse transcriptase Y181I mutant relative to drug-sensitive HIV1 CNDO; assay type: functional
[15] = system: Human immunodeficiency virus 1; assay: Antiviral activity against HIV1 isolate R8 harboring reverse transcriptase F227C mutant relative to drug-sensitive HIV1 CNDO; assay type: functional
[16] = system: Human immunodeficiency virus 1; assay: Antiviral activity against HIV1 isolate R8 harboring reverse transcriptase M230L mutant relative to drug-sensitive HIV1 CNDO; assay type: functional
[17] = system: Human immunodeficiency virus 1; assay: Antiviral activity against HIV1 isolate R8 harboring reverse transcriptase K101P mutant relative to drug-sensitive HIV1 CNDO; assay type: functional
[18] = system: Plasma; assay: Plasma protein binding in HIV1 infected patient; assay type: ADME, cell-free; conditions: human
[19] = system: Plasma; assay: Plasma protein binding in healthy human at 200 mg/kg; assay type: ADME, organism-based; set-up: dose 200 mg/kg; conditions: in vivo

With `Cc1cc(C#N)cc(C)c1Oc1nc(Nc2ccc(C#N)cc2)nc(N)c1Br` [ETRAVIRINE] the “fold change (FC)” value [1] was 14, the “fold change (FC)” value [2] was 1.1 and the “fold change (FC)” value [3] was 7. It also gave an EC95 [4] of 542 nM, an EC95 [5] of 266 nM and an EC95 [6] of 43 nM. The EC95 [7] was 38 nM, the EC95 [8] was 56 nM and the EC95 [9] was 26 nM. For the same molecule, the EC95 [10] was 6 nM, the EC95 [11] was 4 nM and the fold change (FC) [12] was over 10. For the same molecule, the fold change (FC) [13] was over 10, the fold change (FC) [14] was over 10 and the fold change (FC) [15] was over 10. The fold change (FC) [16] was over 10, the fold change (FC) [17] was over 10 and the Activity [18] was over 99.5%. It also gave an Activity [19] of over 99.5%.
